About 710 (0.51%) of roughly 140,000 compounds were called active.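 How the source made its calls: active means inhibition above a set limit, 3 SD over the mean compound inhibition (cut at about 44% in these data); inactive means the rest.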 For the sample, actives were picked, then their nearest neighbours and some compounds at random.
Test: growth inhibitors of yeast BB579 in restrictive medium, primary screen, yeast lifespan-shortening project, S. cerevisiae (AID 804)
Conditions: OD615, 48 h, at 10 µM, hits give high values
Summary of the method: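 test system = yeast BB579 (DeaD) | buffer or medium = restrictive CSMM-D medium | doses = single compound dose of 10 µM, 0.25% DMSO final | times = 4 h preincubation and 48 h exposure at 30 °C | technique = culture absorbance at 615 nm | benchmarks = amphotericin B 10 µg/mL, positive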

inhibition, active:
COc1ccc2nc(/N=C(\N)NC(=O)Nc3ccccc3)nc(C)c2c1 68.3%
Oc1c(Cl)cc(Cl)c(Cl)c1Cc1c(O)c(Cl)cc(Cl)c1Cl 71.3%
CCN(CC)c1ccc(S(=O)(=O)N2CCOCC2)cc1NC(=O)CSc1cccc[n+]1[O-] 89%
Cc1c(C=O)c2ccccn2c1C(=O)c1ccncc1 43.9%
CCCc1ccc(OCC(=O)NNC(=S)NC(=O)c2ccco2)cc1 98.5%
Cn1c(=O)c(C(=O)Nc2ncccn2)c(O)c2ccccc21 68.5%
CCc1cccc(CC)c1NC(=S)NCc1ccc2[nH]c(C)cc2c1 54.3%

inhibition, inactive:
CCOC(=O)N1CCN(C(=O)c2cc3c(ccc4ccccc43)oc2=O)CC1 4.59%
COc1ccc(CCNC(=O)CSc2nc(-c3ccc(OC)c(OC)c3)ccc2C#N)cc1 -21.2%
COC(=O)C(NC(=O)c1ccc(OC)cc1)(Nc1ncc(S(=O)(=O)c2ccc([N+](=O)[O-])cc2)s1)C(F)(F)F (configuration not stated) -39.1%
Cn1c(SCC(=O)Nc2cccc(O)c2)nnc1-c1ccc(S(=O)(=O)N2CCOCC2)cc1 2.85%
CC(C)CNC(=S)Nc1ccc(F)cc1 14.5%
Cc1ccc(N2C(=O)C(NC(=O)c3c(F)cccc3F)(C(F)(F)F)C3=C2CC(C)(C)CC3=O)cc1 (configuration not stated) -1.52%
CC(C)(C)c1ccc(/C=C/C(=O)Nc2ncccn2)cc1 -6.47%
CC1CCN(c2ccc(C(=O)Nc3nnc(C4CC4)s3)cc2[N+](=O)[O-])CC1 -33%
Oc1ccc(Br)cc1C=Nc1ccc2[nH]ncc2c1 -67.6%
COc1ccc(C2Nc3ccccc3C(=O)N2c2ccc(F)cc2)cc1Cn1nnc2ccccc21 (configuration not stated) -29.1%
COc1ccc(NC(=S)NCc2cccs2)c(OC)c1 -22.6%
Nc1c(C(=O)NCc2ccccc2)nnn1Cc1cccc(Cl)c1 -3.98%
CC1CN/C(=C\C(=O)c2ccc(Br)cc2)C(=O)N1 (configuration not stated) -42.4%
COc1ccc(Cc2nnc(N/N=C/c3ccccc3O)[nH]c2=O)cc1OC -57%
CNc1ccc(NC(C)=O)cc1[N+](=O)[O-] -4.52%
COc1ccc(NC(=O)Nc2ccc3nc(C)c(C)nc3c2)cc1 -50.2%
CCc1ccc2c(c1)C(c1ccc([N+](=O)[O-])cc1)=NNC(c1ccccc1)=N2 -23.5%
CCC(NC(=O)c1ccccc1NC(=O)c1ccccc1)C(=O)NNC(=O)CSc1nc2ccccc2o1 (configuration not stated) -6.61%
CCS(=O)(=O)N1Cc2ccccc2CC1C(=O)Nc1nc2ccc(F)cc2s1 (configuration not stated) -23%
O=C(Nc1nc(-c2ccc(-c3ccccc3)cc2)cs1)c1cnccn1 -18.9%
O=C(O)c1ccc(/C=N/NC(=O)c2ccc(Br)cc2)cc1 -28.3%
CCCCCCCC[n+]1cccc(C(=O)N2c3c(nc(N)[nH]c3=O)NC(C)C2C)c1 (configuration not stated) -5.07%
CCc1ccc(NC(=O)CC2C(=O)NCCN2C(=S)Nc2ccccc2)cc1 (configuration not stated) -24.6%
COc1ccc(C)cc1NC(=O)C(Sc1ccccc1)c1ccccc1 (configuration not stated) -2.09%
COc1cc(OC)c(C(=O)Nc2ccccc2-c2ccccc2)cc1OC -28.8%
COC(=O)c1ccc(C(=O)OC)c(NC(=S)N2CCN(c3ccc(F)cc3)CC2)c1 -49.1%
O=C(/C=C\c1ccc2c(c1)OCO2)NC1(C(=O)Nc2ccc3c(c2)OCCO3)CCCCC1 9.33%
CCOC(=O)NN1C(=O)c2ccccc2NC1c1cccc(O)c1 (configuration not stated) 9.36%
COc1ccc(-n2nnnc2-c2nc3ccccc3s2)cc1 -33.6%
CCOC(=O)C1CCN(C(=O)/C=C/c2cc(OC)c(OC)c(OC)c2)CC1 -12.6%
Cn1c(=O)c(Sc2ccc(Cl)cc2)c(O)c2ccccc21 -21.7%
CCOC(=O)C1=C(C)OC(N)=C(C#N)C1c1cncc(-c2ccc(F)cc2)c1 (configuration not stated) -36.2%
COc1ccc(S(=O)(=O)N2CN(CCc3ccc(OC)c(OC)c3)c3nc4ccccc4nc32)cc1 -25.7%
Cc1cc(C(=O)OC(C)C(=O)Nc2cccc(S(=O)(=O)N3CCOCC3)c2)c(C)o1 (configuration not stated) -42.7%
NC(=O)C[C@@H]1NC(=O)CNC(=O)c2cc([N+](=O)[O-])cc(I)c2NCCC(C(N)=O)NC1=O (some centres not stated) 1.08%
COC(=O)Cc1ccc(NC(=S)NCc2ccc(Cl)cc2)cc1 -19.1%
Cc1cccc(OCC(=O)NC(=S)Nc2ccccc2N2CCOCC2)c1 -49.4%
Cc1ccc(OC(=O)CCC(=O)Nc2ccc(Br)cc2)cc1 3.42%
CCOC(=O)c1ccccc1C(=O)N1CCOCCOCCOCC1 -13.3%
CCC(=O)Nc1c(S(=O)(=O)c2ccccc2)c2nc3ccccc3nc2n1Cc1ccccc1 -16.3%
Cc1ccc2nc(S(=O)(=O)O)[nH]c2c1 -11.6%
Cc1ccc(OCCOCCOc2ccc(Br)cc2/C=N\NC(=O)c2ccncc2)cc1 -32.5%
CCN=C1S/C(=C\c2cc(Br)ccc2OCC(=O)OCC)C(=O)N1CC -14.3%
Cc1scc(C(=O)NNC(=S)NCc2ccccc2)c1C -2.5%
O=C(COC(=O)CSc1nnc(-c2ccc(Cl)cc2)o1)Nc1cc(Cl)cc(Cl)c1 -26.3%
COc1cccc(NC(=S)NC(=O)c2c(Cl)c(C)nn2C)c1 -62.5%
O=S(=O)(c1ccc(F)cc1)N1CCN(C(=S)NCc2ccco2)CC1 -18%
O=C(Nc1cccc(F)c1)c1coc(=O)c(Br)c1 -16.6%
CC1(C)CC(=O)C(N=Nc2ccc(S(=O)(=O)N3CCCCCC3)cc2)=C(O)C1 -5.4%
N#C/C(=C(/O)COC(=O)COc1ccc(Cl)cc1)c1nc2ccccc2[nH]1 -22.6%
C/C(=N/NC(=O)C1COc2ccccc2O1)c1ccco1 (configuration not stated) -32.3%
CCn1ncc(CNC(=O)C2(C)CC2(Br)Br)c1C (configuration not stated) -38.8%
CCOC(=O)CC(NC(=O)C1c2ccccc2Oc2ccccc21)c1ccc(C)cc1 (configuration not stated) -27.5%
Nc1nc(NC(=O)/C=C/c2ccccc2)nn1-c1ccccc1 -11.2%
CN1CCC(=NNC(=O)c2ccc(N(Cc3ccc(Cl)cc3)S(C)(=O)=O)cc2)CC1 -8.48%

— PubChem BioAssay AID804 (SRMLSC, 2007)
